Data on two molecules can be found in ChEMBL document CHEMBL1140876, “Synthesis and antibacterial property of quinolines with potent DNA gyrase activity” (2009).

The nature of test [1]: Inhibition of DNA gyrase assessed as pBR322 DNA relaxation at 5 uM. In outline: (§1)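 Relaxation without ATP: gyrase (60 nM) with supercoiled pBR322 DNA (6 nM) and drug at […] for 1 h at 37 °C; relaxation judged by gel. Ciprofloxacin, novobiocin and nalidixic acid comparators.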
Test [2] can be described thus: Inhibition of DNA gyrase assessed as pBR322 DNA relaxation at 1 uM. In outline: as §1
Test [3] deals with Klebsiella pneumoniae. As to the kind of experiment: Antimicrobial activity against Klebsiella pneumoniae at 10 ug after 24 hrs by disk diffusion method. It is filed as functional. Particulars: read-out: IZ. In outline: (§2)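 Inoculum made in 0.85% saline against McFarland standard, swabbed evenly onto nutrient agar; sterile filter-paper discs set equidistant and loaded with equal volumes of drug at varying amounts; zone of inhibition measured after 24 h at 37 °C; ciprofloxacin reference.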

Test [4] relates to Pseudomonas aeruginosa. In words: Antimicrobial activity against Pseudomonas aeruginosa at 5 ug after 24 hrs by disk diffusion method. The test is classed as functional. Particulars: read-out: IZ. In outline:
as §2

For test [5], the system named is Klebsiella pneumoniae. In words: Antimicrobial activity against Klebsiella pneumoniae at 5 ug after 24 hrs by disk diffusion method. Particulars: read-out: IZ. It is filed as functional. In outline: as §2
The subject of test [6] is Bacillus subtilis. In words: Antimicrobial activity against Bacillus subtilis at 25 ug after 24 hrs by disk diffusion method. The test is classed as functional. As to conditions: read-out: IZ. In outline: as §2
Test [7] relates to Escherichia coli. In words: Antimicrobial activity against Escherichia coli by broth microdilution assay. It is filed as functional. In outline: (§3)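 Broth microdilution per NCCLS 1997 in 96-well plate; final inoculum 10^5 cfu/mL; incubated 35.7 °C in air 18–20 h; MIC read as lowest concentration with no visible growth.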
Test [8] deals with Klebsiella pneumoniae. As to the kind of experiment: Antimicrobial activity against Klebsiella pneumoniae at 25 ug after 24 hrs by disk diffusion method. The test is classed as functional. Particulars: read-out: IZ. In outline: as §2
Test [9] relates to Staphylococcus aureus. In words: Antimicrobial activity against Staphylococcus aureus by broth microdilution assay. The test is classed as functional. In outline: as §3
Test [10] relates to Staphylococcus aureus. In words: Antimicrobial activity against Staphylococcus aureus at 20 ug after 24 hrs by disk diffusion method. It is filed as functional. Particulars: read-out: IZ. In outline: as §2
For test [11], the system named is Escherichia coli. In words: Inhibition of DNA gyrase gene expression in Escherichia coli assessed as decrease in band intensity by RT-PCR amplification. In outline:
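E. coli treated with drug; total RNA from cells sampled up to 24 h; 2 µg RNA to cDNA with MMLV reverse transcriptase; gyrase gene PCR (94 °C 4 min initial denaturation, 72 °C 7 min final extension); products on agarose gel, band intensity normalized to GAPDH; untreated cells as negative control.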

Test [12] concerns Salmonella typhimurium. As to the kind of experiment: Antimicrobial activity against Salmonella Typhimurium at 20 ug after 24 hrs by disk diffusion method. The test is classed as functional, Salmonella enterica subsp. enterica serovar Typhimurium. As to conditions: Salmonella enterica, read-out: IZ. In outline: as §2
The nature of test [13]: Inhibition of DNA gyrase assessed as conversion of relaxed pBR322 to supercoiled form. In outline: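 Supercoiling in 15 µL reactions: gyrase assay buffer, 150 ng relaxed pBR322, 2–3 µL purified DNA gyrase, 3 h at 37 °C (E. coli); stopped with 50% glycerol/0.25% bromophenol blue; 1% agarose in 1× TBE pH 8.3, 90 V 3 h; ethidium bromide stain; supercoiled band brightness by densitometry. Ciprofloxacin comparator.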

The test system of test [14] is Bacillus subtilis. In words: Antimicrobial activity against Bacillus subtilis at 15 ug after 24 hrs by disk diffusion method. It is filed as functional. Particulars: read-out: IZ. In outline: as §2
Test [15] deals with Pseudomonas aeruginosa. In words: Antimicrobial activity against Pseudomonas aeruginosa at 20 ug after 24 hrs by disk diffusion method. It is filed as functional. Particulars: read-out: IZ. In outline:
as §2

The test system of test [16] is Klebsiella pneumoniae. As to the kind of experiment: Antimicrobial activity against Klebsiella pneumoniae at 20 ug after 24 hrs by disk diffusion method. As to conditions: read-out: IZ. It is filed as functional. In outline:
as §2

The test system of test [17] is Pseudomonas aeruginosa. In words: Antimicrobial activity against Pseudomonas aeruginosa by broth microdilution assay. The test is classed as functional. In outline:
as §3

The subject of test [18] is Staphylococcus aureus. In words: Antimicrobial activity against Staphylococcus aureus at 10 ug after 24 hrs by disk diffusion method. It is filed as functional. As to conditions: read-out: IZ. In outline:
as §2

The test system of test [19] is Staphylococcus aureus. As to the kind of experiment: Antimicrobial activity against Staphylococcus aureus at 25 ug after 24 hrs by disk diffusion method. It is filed as functional. Particulars: read-out: IZ. In outline:
as §2

Test [20] relates to Staphylococcus aureus. As to the kind of experiment: Antimicrobial activity against Staphylococcus aureus at 5 ug after 24 hrs by disk diffusion method. The test is classed as functional. As to conditions: read-out: IZ. In outline: as §2
The subject of test [21] is Escherichia coli. As to the kind of experiment: Antimicrobial activity against Escherichia coli at 20 ug after 24 hrs by disk diffusion method. Particulars: read-out: IZ. It is filed as functional. In outline: as §2
Test [22] has as its system Pseudomonas aeruginosa. As to the kind of experiment: Antimicrobial activity against Pseudomonas aeruginosa at 15 ug after 24 hrs by disk diffusion method. As to conditions: read-out: IZ. The test is classed as functional. In outline: as §2
The test system of test [23] is Pseudomonas aeruginosa. In words: Antimicrobial activity against Pseudomonas aeruginosa at 10 ug after 24 hrs by disk diffusion method. The test is classed as functional. As to conditions: read-out: IZ. In outline: as §2
In test [24] the test system is Salmonella typhimurium. As to the kind of experiment: Antimicrobial activity against Salmonella Typhimurium at 15 ug after 24 hrs by disk diffusion method. The test is classed as functional, Salmonella enterica subsp. enterica serovar Typhimurium. As to conditions: Salmonella enterica, read-out: IZ. In outline:
as §2

Test [25] has as its system Bacillus subtilis. As to the kind of experiment: Antimicrobial activity against Bacillus subtilis at 20 ug after 24 hrs by disk diffusion method. The test is classed as functional. As to conditions: read-out: IZ. In outline: as §2
The test system of another test is Salmonella typhi. In words: Antimicrobial activity against Salmonella typhi by broth microdilution assay. The test is classed as functional, Salmonella enterica subsp. enterica serovar Typhi. Particulars: Salmonella enterica. In outline:
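Broth microdilution in 96-well plates following the NCCLS 1997 protocol. Final inoculum was 10^5 cfu/mL, with a control organism run alongside. Plates were incubated at 35.7 °C in air for 18–20 h. MIC is the lowest concentration with no visible growth.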

Test [26] deals with Bacillus subtilis. As to the kind of experiment: Antimicrobial activity against Bacillus subtilis by broth microdilution assay. The test is classed as functional. In outline:
as §3

Test [27] concerns Salmonella typhimurium. As to the kind of experiment: Antimicrobial activity against Salmonella Typhimurium at 10 ug after 24 hrs by disk diffusion method. The test is classed as functional, Salmonella enterica subsp. enterica serovar Typhimurium. Particulars: Salmonella enterica, read-out: IZ. In outline: as §2
The test system of test [28] is Escherichia coli. As to the kind of experiment: Antimicrobial activity against Escherichia coli at 5 ug after 24 hrs by disk diffusion method. The test is classed as functional. As to conditions: read-out: IZ. In outline:
as §2

For test [29], the system named is Salmonella typhimurium. In words: Antimicrobial activity against Salmonella Typhimurium at 25 ug after 24 hrs by disk diffusion method. As to conditions: Salmonella enterica, read-out: IZ. The test is classed as functional, Salmonella enterica subsp. enterica serovar Typhimurium. In outline:
as §2

Test [30] relates to Salmonella typhimurium. In words: Antimicrobial activity against Salmonella Typhimurium at 5 ug after 24 hrs by disk diffusion method. Particulars: Salmonella enterica, read-out: IZ. It is filed as functional, Salmonella enterica subsp. enterica serovar Typhimurium. In outline:
as §2

Test [31] concerns Staphylococcus aureus. As to the kind of experiment: Antimicrobial activity against Staphylococcus aureus at 15 ug after 24 hrs by disk diffusion method. The test is classed as functional. Particulars: read-out: IZ. In outline: as §2
Test [32] deals with Escherichia coli. In words: Antimicrobial activity against Escherichia coli at 25 ug after 24 hrs by disk diffusion method. It is filed as functional. As to conditions: read-out: IZ. In outline:
as §2

For test [33], the system named is Pseudomonas aeruginosa. In words: Antimicrobial activity against Pseudomonas aeruginosa at 25 ug after 24 hrs by disk diffusion method. The test is classed as functional. As to conditions: read-out: IZ. In outline:
as §2

The test system of test [34] is Klebsiella pneumoniae. As to the kind of experiment: Antimicrobial activity against Klebsiella pneumoniae by broth microdilution assay. It is filed as functional. In outline:
as §3

The test system of test [35] is Escherichia coli. As to the kind of experiment: Antimicrobial activity against Escherichia coli at 15 ug after 24 hrs by disk diffusion method. The test is classed as functional. As to conditions: read-out: IZ. In outline:
as §2

The test system of test [36] is Escherichia coli. In words: Antimicrobial activity against Escherichia coli at 10 ug after 24 hrs by disk diffusion method. The test is classed as functional. Particulars: read-out: IZ. In outline:
as §2

The subject of test [37] is Klebsiella pneumoniae. In words: Antimicrobial activity against Klebsiella pneumoniae at 15 ug after 24 hrs by disk diffusion method. As to conditions: read-out: IZ. The test is classed as functional. In outline:
as §2

Molecules are shown by their SMILES. In brackets after ≈: the same amount, converted by molar mass. Activity calls are given as the source filed them. The rule behind the calls is not given here.

On to `CO[C@@H]1[C@@H](OC(N)=O)[C@@H](O)[C@H](Oc2ccc3c(O)c(NC(=O)c4ccc(O)c(CC=C(C)C)c4)c(=O)oc3c2C)OC1(C)C`, for which the result in test [1] was inactive. Besides, the outcome in [2] was Active.

For the molecule `Cn1c(=O)c2cc3n(c2n(C)c1=O)CC1C3Nc2ccc(Cl)cc2C1(C)C` (centres undefined), the zone of inhibition at 10 µg/disc in the test with Klebsiella pneumoniae [3] amounted to 26 mm; in the test on Staphylococcus aureus [18] it was 24 mm; with Pseudomonas aeruginosa [23], 14 mm; in the test with Salmonella typhimurium [27], 16 mm; with Escherichia coli [36], 16 mm. In addition, the zone of inhibition at 5 µg/disc in the test with Pseudomonas aeruginosa [4] is 10 mm; with Klebsiella pneumoniae [5], 20 mm; with Staphylococcus aureus [20], 20 mm; with Escherichia coli [28], 10 mm; in the test on Salmonella typhimurium [30], 10 mm. The zone of inhibition at 25 µg/disc in the test on Bacillus subtilis [6] is 9 mm; in the test on Klebsiella pneumoniae [8] it was 36 mm; with Staphylococcus aureus [19], 36 mm; with Salmonella typhimurium [29], 24 mm; in the test with Escherichia coli [32], 23 mm; in the test on Pseudomonas aeruginosa [33], 23 mm. The MIC50 was found to be 0.06 mg/L (≈ 0.156 µM) in the test on Escherichia coli [7]; 0.25 mg/L (≈ 0.65 µM) in the test on Staphylococcus aureus [9]; 0.125 mg/L (≈ 0.325 µM) against Pseudomonas aeruginosa [17]; 0.09 mg/L (≈ 0.234 µM) against Salmonella typhi; 0.25 mg/L (≈ 0.65 µM) in the test with Bacillus subtilis [26]; 0.125 mg/L (≈ 0.325 µM) with Klebsiella pneumoniae [34]. Further, the MIC90 in the test on Escherichia coli [7] stood at 0.25 mg/L (≈ 0.65 µM); with Pseudomonas aeruginosa [17] it was 1 mg/L (≈ 2.6 µM); against Salmonella typhi it was 0.15 mg/L (≈ 0.39 µM); against Bacillus subtilis [26] it was 1.2 mg/L (≈ 3.12 µM); in the test with Klebsiella pneumoniae [34], 2 mg/L (≈ 5.2 µM). In addition, the zone of inhibition at 20 µg/disc in the test with Staphylococcus aureus [10] was found to be 30 mm; in the test with Salmonella typhimurium [12], 22 mm; with Pseudomonas aeruginosa [15], 20 mm; with Klebsiella pneumoniae [16], 34 mm; with Escherichia coli [21], 20 mm; with Bacillus subtilis [25] it was 7 mm. In addition, the outcome (in the test on Escherichia coli [11]; in test [13]; in test [2]) was Active. The zone of inhibition at 15 µg/disc with Bacillus subtilis [14] is 6 mm; in the test on Pseudomonas aeruginosa [22], 16 mm; in the test on Salmonella typhimurium [24], 18 mm; in the test on Staphylococcus aureus [31], 26 mm; in the test with Escherichia coli [35], 18 mm; in the test on Klebsiella pneumoniae [37], 30 mm.
